Measurements as given in the RNAGym collection of RNA variant scans (doi:10.1126/science.aae0568).
This sample holds only a part of the variants without activity.

B1: tRNA (parent)
chain: GUUCCGUUGGCGUAAUGGUAACGCGUCUCCCUCCUAAGGAGAAGACUGCGGGUUCGAGUCCCGUACGGAACG

Variants of: B1
Experiment: yeast fitness relative to wild type (ratio to wild type); higher = fitter; tRNA-Arg(CCU), competitive growth, 37 C, YPD
Method in brief: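 A pool of Saccharomyces cerevisiae strains, each with a tRNA-Arg(CCU) gene variant at the native genomic locus, was competed in YPD at 37°C for 24 hours across six parallel replicates. The variants had been chemically synthesised at a 3% per-site mutation rate over 69 sites, and gene amplicons before and after competition were read by 100-nucleotide paired-end sequencing. Darwinian fitness relative to wild type rested on changes in genotype frequencies. Genotypes required ≥ 100 starting reads, and estimates < 0.5 were set to 0.5.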

First: A21U C66G
Second: A21U C31G C33G C60A
The yeast fitness of the first is lower: 0.513 for the first, 0.543 for the second.

A21G U54A C62U A65G G68A and A21U G48C G63A cannot be ordered by yeast fitness: at most 0.5 for the first, at most 0.5 for the second.

A21U C27U U53C and C22A A36U G68C cannot be ordered by yeast fitness: at most 0.5 for the first, at most 0.5 for the second.

Compared with A21U C34G G39A C55U C61G, A21U C31U G52A is higher in yeast fitness: at most 0.5 for the first, 0.602 for the second.

A21U C22U C30G C55A and A21U G56A G67A cannot be ordered by yeast fitness: at most 0.5 for the first, at most 0.5 for the second.

C22A C30A C33U C61G C62U and A21U C27G C33U C34A C61U cannot be ordered by yeast fitness: at most 0.5 for the first, at most 0.5 for the second.

A21U A43U G63A and A21U C24A A43C G48A A69C cannot be ordered by yeast fitness: at most 0.5 for the first, at most 0.5 for the second.

Compared with A21U G63C, A21U C22U C49A is lower in yeast fitness: 0.633 for the first, 0.56 for the second.

A21U U32G C55A U59C and A21U G39U A43C G63A cannot be ordered by yeast fitness: at most 0.5 for the first, at most 0.5 for the second.

Compared with A21U C22G C33U G68A, A21U C24U G56A is higher in yeast fitness: at most 0.5 for the first, 0.635 for the second.

First: A21U C49G A69C
Second: A21U C34U U35A G39A
The yeast fitness of the first is lower: at most 0.5 for the first, 0.594 for the second.

Compared with C22A C30A C31U G68C, A21U U32A is higher in yeast fitness: at most 0.5 for the first, 0.643 for the second.

First: A21U U32G
Second: A21U C22U A37G G44A A45C C46A C55U U59G U64C
The yeast fitness of the first is higher: 0.808 for the first, at most 0.5 for the second.

Compared with A21U A40G G67A, A21U C29U A69G is lower in yeast fitness: 0.553 for the first, at most 0.5 for the second.

First: A21G U28C A65G
Second: A21U C33U A57U U59C C66U
The yeast fitness of the first is higher: 0.779 for the first, 0.538 for the second.

A21U C22U U32A C49G and A21U G51A C66A cannot be ordered by yeast fitness: at most 0.5 for the first, at most 0.5 for the second.

First: A21U C29G C31G A43U
Second: A21G U47A G48A A65U
The yeast fitness of the first is higher: 0.574 for the first, at most 0.5 for the second.

First: A21U C33U G38A A45U U53A C62U G63C
Second: A21U A40U A70U
The yeast fitness of the first is lower: at most 0.5 for the first, 0.657 for the second.

First: A21U C27G C61U
Second: A21G U53G
The yeast fitness of the first is lower: at most 0.5 for the first, 0.647 for the second.

Going from A21U A45U G67C to A21U A40C U59C C62U G67U, the yeast fitness falls from 0.598 to at most 0.5.

A21U C24U C27A A37C A40U and A21U C30U G39C A43G C46G U54A C62G cannot be ordered by yeast fitness: at most 0.5 for the first, at most 0.5 for the second.

Compared with A21U U26A U54A G63C A65C, A21U is higher in yeast fitness: 0.554 for the first, 0.861 for the second.

First: A21G U53A A57U
Second: A21U A57C G67A
The yeast fitness of the first is lower: 0.516 for the first, 0.556 for the second.

A21U C22A G38C A45U and A21U C34G U64A cannot be ordered by yeast fitness: at most 0.5 for the first, at most 0.5 for the second.

First: A21U U32G U59C
Second: A21U C22U G39A C46U C62U
The yeast fitness of the first is higher: 0.732 for the first, at most 0.5 for the second.

Going from C22A C24G C60G C66G to A21U C22A G50C G67A, the yeast fitness falls from 0.542 to at most 0.5.

First: A21G U35A C55U A65G
Second: A21U C31A G39C C61A
The yeast fitness of the first is lower: at most 0.5 for the first, 0.579 for the second.

Compared with A21U C46U C66A, A21U C33G is higher in yeast fitness: at most 0.5 for the first, 0.731 for the second.

Compared with A21U C33U, A21U C49A is lower in yeast fitness: 0.732 for the first, at most 0.5 for the second.

Compared with C22A C27G A65U, C22A A45C C61U is higher in yeast fitness: at most 0.5 for the first, 0.604 for the second.

First: A21U A43C A45U C49G C61U
Second: A21G U47C A65C
The yeast fitness of the first is lower: 0.56 for the first, 0.63 for the second.

Compared with A21U G23C C24U, A21U A57U G68C is lower in yeast fitness: 0.658 for the first, at most 0.5 for the second.

A21U C34G G39A C55U and A21U C27G C31A C46A G56C cannot be ordered by yeast fitness: at most 0.5 for the first, at most 0.5 for the second.

A21U U28A A42C C49G C62U and A21U A57U C61G cannot be ordered by yeast fitness: at most 0.5 for the first, at most 0.5 for the second.

A21G U35A A43U U59C and A21U C24A A45U C62U cannot be ordered by yeast fitness: at most 0.5 for the first, at most 0.5 for the second.

First: A21U C33U U59A
Second: A21U U59A A70U
The yeast fitness of the first is lower: at most 0.5 for the first, 0.532 for the second.

Compared with A21U G39C, A21U C22U A36G C49A is lower in yeast fitness: 0.574 for the first, at most 0.5 for the second.

Going from C22A C24G U53C to A21U G25C A43G A65G, the yeast fitness rises from at most 0.5 to 0.609.

C22A A37G C60G U64G and C22A A37C A69C cannot be ordered by yeast fitness: at most 0.5 for the first, at most 0.5 for the second.

A21U A37U A65C C66U and C22A A43U G68A cannot be ordered by yeast fitness: at most 0.5 for the first, at most 0.5 for the second.

First: A21U C22G C31U U54A C55U
Second: A21U A45G C62G
The yeast fitness of the first is lower: at most 0.5 for the first, 0.996 for the second.

First: A21U A36G U47C U59A
Second: A21U C27G A40G
The yeast fitness of the first is higher: 0.729 for the first, at most 0.5 for the second.

A21U G41A A42C U54G and A21U C30G C34U G52A A65C A69U cannot be ordered by yeast fitness: at most 0.5 for the first, at most 0.5 for the second.

Going from A21U G52A to A21U C62A G67A A69G, the yeast fitness falls from 0.566 to at most 0.5.

Going from A21U C30G to A21U G56A G67U A69C, the yeast fitness falls from 0.54 to at most 0.5.

First: C22A A37G
Second: C22A A37C
The yeast fitness of the first is higher: 0.823 for the first, 0.641 for the second.

First: A21U G25A C60U
Second: A21U A42G C55U
The yeast fitness of the first is lower: at most 0.5 for the first, 0.601 for the second.

First: C22A A42G C49U
Second: A21U C62U
The yeast fitness of the first is lower: at most 0.5 for the first, 0.716 for the second.

Going from A21U C62A to A21U C49A G50C A57C C66G, the yeast fitness falls from 0.613 to 0.561.

Compared with C22A C24G A43U C62A, C22A A40G is higher in yeast fitness: at most 0.5 for the first, 0.671 for the second.

Going from A21U C24U C27A A37C A40U C49G to A21U A36U, the yeast fitness rises from at most 0.5 to 0.592.

Compared with A21U A36U C49U G52C C62A G67A, A21U C24G U47A is lower in yeast fitness: 0.616 for the first, at most 0.5 for the second.

First: A21U G41A A42C U59C A69U
Second: A21U G25A C33U A57U U59C
The yeast fitness of the first is lower: at most 0.5 for the first, 0.562 for the second.

A21U C34G C60G and A21U C33U A57C cannot be ordered by yeast fitness: at most 0.5 for the first, at most 0.5 for the second.

First: A21U A43C
Second: A21U C24A C27A U32C U64A
The yeast fitness of the first is higher: 0.974 for the first, at most 0.5 for the second.

Going from C22A C29U C49U to A21G U64C, the yeast fitness rises from 0.622 to 0.864.

Going from A21U C33G G41C to A21G U32C U59G C66U A70C, the yeast fitness rises from at most 0.5 to 0.703.

A21U G25A C29A A36G C46A C55A and A21U C34U A45G G50A cannot be ordered by yeast fitness: at most 0.5 for the first, at most 0.5 for the second.

First: A21U U28C C31U
Second: A21U G25A G68U
The yeast fitness of the first is higher: 0.637 for the first, 0.547 for the second.

C22A A37U C66U and C22A C30A U54C C55G cannot be ordered by yeast fitness: at most 0.5 for the first, at most 0.5 for the second.

Compared with C22A C27G G68U, A21U C24U C27A A37C A40U G67C is higher in yeast fitness: at most 0.5 for the first, 0.54 for the second.

First: A21U C33A G39C G41C G44C A69C
Second: A21U C31U G52A A69G
The yeast fitness of the first is lower: at most 0.5 for the first, 0.706 for the second.

Going from A21U C29G C31G A43U C60U to A21U G41C A43C U54G A69C, the yeast fitness falls from 0.586 to 0.551.

Going from A21U C29G C49G A70U to A21U G25C, the yeast fitness rises from at most 0.5 to 1.08.

Compared with A21U U59G, A21U U59C is higher in yeast fitness: 0.583 for the first, 0.672 for the second.

Going from A21U A57C to A21U A57G, the yeast fitness rises from 0.619 to 0.882.

Going from A21U C31U to A21U C33A C34G G51C, the yeast fitness falls from 0.717 to at most 0.5.

Compared with A21U C30G C61U, C22A A65U A70G is higher in yeast fitness: at most 0.5 for the first, 0.662 for the second.

Compared with A21U C27G C33G C60G, A21U C55G G56C is lower in yeast fitness: 0.52 for the first, at most 0.5 for the second.

Compared with A21U C27G C30A, C22A A45U is higher in yeast fitness: 0.514 for the first, 0.837 for the second.

First: A21U C30A A69U
Second: A21U C30U U32A G63C
The yeast fitness of the first is higher: 0.815 for the first, at most 0.5 for the second.

First: C22A A65C
Second: A21U C55U C62G
The yeast fitness of the first is higher: 0.836 for the first, at most 0.5 for the second.

Compared with A21G U32C, A21U U53A A65C G67A is lower in yeast fitness: 1.03 for the first, 0.682 for the second.

Going from A21U U54A to A21U A37U A45C G51A G67A, the yeast fitness rises from 0.533 to 0.67.

C22A C31G G38C A43G and A21U C33U C49A C55U cannot be ordered by yeast fitness: at most 0.5 for the first, at most 0.5 for the second.

C22A A42U G50C A57G and C22A A43G G63U U64A cannot be ordered by yeast fitness: at most 0.5 for the first, at most 0.5 for the second.

A21U A36C G56C and A21U A36G A43U U64A cannot be ordered by yeast fitness: at most 0.5 for the first, at most 0.5 for the second.

C22A C24G A36G G39C C66U and A21U C29U A37U C66U cannot be ordered by yeast fitness: at most 0.5 for the first, at most 0.5 for the second.

A21U C29A A36G G58A C66U and A21U G23C G58U A65G G67A cannot be ordered by yeast fitness: at most 0.5 for the first, at most 0.5 for the second.

Going from C22A A40U A43C G48A A69U to A21U C22U, the yeast fitness rises from at most 0.5 to 0.546.

First: A21U C22G
Second: A21U C24U C66U
The yeast fitness of the first is higher: 1.01 for the first, at most 0.5 for the second.

First: A21U U54A A70G
Second: A21U G51A
The yeast fitness of the first is lower: 0.565 for the first, 0.751 for the second.

A21U G51C and A21U U32G U59C G68A cannot be ordered by yeast fitness: at most 0.5 for the first, at most 0.5 for the second.

C22A A36U gave a yeast fitness of 0.586.
